OX1R antag-1: antagonists of human orexin 1 receptor (OX1R) | OX1R-expressing cells, FRET antagonist read-out | inhibition, % at 6.6 µM | AID 485270 | O43613 | 330,000 compounds, 1.8% hits; in the data active = inhibition mostly above about 38%, no sharp cut-off; inactive = mostly below about 40%
Target sequence (O43613 whole entry, looked up): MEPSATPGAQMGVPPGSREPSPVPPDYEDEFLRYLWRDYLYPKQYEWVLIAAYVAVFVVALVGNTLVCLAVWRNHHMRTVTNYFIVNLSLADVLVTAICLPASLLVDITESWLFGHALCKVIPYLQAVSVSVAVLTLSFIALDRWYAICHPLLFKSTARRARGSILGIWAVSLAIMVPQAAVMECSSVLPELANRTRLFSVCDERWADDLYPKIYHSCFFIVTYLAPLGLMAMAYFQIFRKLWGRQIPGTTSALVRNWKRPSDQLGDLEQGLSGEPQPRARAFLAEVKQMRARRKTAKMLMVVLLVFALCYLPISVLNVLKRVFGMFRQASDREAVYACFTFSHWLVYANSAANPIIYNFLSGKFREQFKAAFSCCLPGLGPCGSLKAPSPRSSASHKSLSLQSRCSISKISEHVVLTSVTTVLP
GPR7 antagonist: human neuropeptides B/W receptor 1 antagonism | GPR7-expressing cells, fluorescence antagonist assay | inhibition, % at 4.4 µM | 290,000 compounds, 1.1% hits; in the data active = inhibition above about 16%, passing the limit was not always enough;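 also: cells stimulated with the agonist NPW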
TAAR1 antagonist: human TAAR1 antagonism; 360,000 compounds, 1.5% hits; Q96RJ0; CHO RD-HGA16 TAAR1, Fluo-8 calcium fluorescence, antagonist; inhibition, % at 3 µM;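 active = inhibition above a per-plate cutoff, the mean inhibition of test compounds on that plate plus 3 SD, cut at about 49% in these data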
Target sequence (Q96RJ0 whole entry, looked up): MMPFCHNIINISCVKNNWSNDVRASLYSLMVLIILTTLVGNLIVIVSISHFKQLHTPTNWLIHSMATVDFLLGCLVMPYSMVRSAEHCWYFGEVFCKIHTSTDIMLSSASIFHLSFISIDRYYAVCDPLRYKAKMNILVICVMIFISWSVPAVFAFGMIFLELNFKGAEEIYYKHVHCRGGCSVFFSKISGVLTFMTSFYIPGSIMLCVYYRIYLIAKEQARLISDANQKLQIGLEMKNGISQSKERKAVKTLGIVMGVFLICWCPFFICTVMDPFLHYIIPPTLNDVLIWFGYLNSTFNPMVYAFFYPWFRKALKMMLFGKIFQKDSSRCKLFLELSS
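test system = CHO RD-HGA16 cells bearing hTAAR1 | replication = singlicate | controls = DMSO-only wells and EC80 β-PEA-stimulated wells | reagent = EC80 β-phenethylamine stimulus | read-out basis = percent inhibition of PEA-evoked calcium signal, max/basal emission ratio | schedule = seeding 17-24 h prior, 75-min 37 °C, 30-min RT dye loading | signal = kinetic Fluo-8 calcium fluorescence measurement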
TAAR1 agonist: agonists of human TAAR1; 360,000 compounds, 0.99% hits; CHO RD-HGA16 TAAR1, Fluo-8 calcium fluorescence; vehicle wells 0%, saturating PEA agonist 100%; Q96RJ0; activation, % at 3 µM; AID 624467;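 active = activation above the mean activation of all test compounds in the run plus 3 SD, cut at about 38% in these data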
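System: CHO-derived RD-HGA16 cells with stable Gα16 and human TAAR1 / Times: 17-24 h plating, Fluo-8 75 min 37 °C, 30 min RT / Technique: calcium-sensitive Fluo-8 signal, excitation 470-495, emission 515-575 nm / Measure: % activation relative to PEA EC100 response / Benchmarks: DMSO and PEA EC100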
CHO parental Ca: counter-screen for OX1R antagonists: effect in parental CHO cells; parental CHO-K1, ATP-induced calcium, Fluo-8 fluorescence; inhibition, % at 5.6 µM; 330,000 compounds, 0.63% hits;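 active = inhibition above that plate's mean sample inhibition plus 3 SD, cut at about 26% in these data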
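Assay system – parental CHO cells · Reagent – ATP stimulus · Detection – intracellular calcium via Fluo-8 no-wash fluorescent dye · Evaluation – percent inhibition of ATP-evoked calcium rise, normalized to controls · Controls – ATP wells versus no-ATP DMSO wells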
OX1R antag-2: human HCRTR1 antagonism; AID 434989; O43613; 330,000 compounds, 0.43% hits; inhibition, % at 5 µM; CHO/OX1R cells, Fluo-8 calcium fluorescence, orexin A;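 active = inhibition above its plate's threshold, mean inhibition of all tested compounds on the plate plus 3 SD, cut at about 37% in these data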
OX1R Ca confirm: OX1R (human) antagonism, confirmed | AID 492963 | shares compounds with OX1R antag-2 | inhibition, % at 5 µM | CHO/OX1R cells, orexin A calcium Fluo-8 fluorescence | 1,100 compounds, 38% hits; in the data active = inhibition above about 29%
CHO Ca triplic: counter-screen for OX1R antagonists: effect in parental CHO cells; shares compounds with OX1R antag-2; parental CHO-K1, ATP-induced calcium, Fluo-8 fluorescence; inhibition, % at 5.6 µM; 1,100 compounds, 9.3% hits;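 active = inhibition above a per-plate limit, the mean inhibition of that plate's test compounds plus 3 SD, cut at about 25% in these data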
OX1R HTRF confirm: OX1R (human) antagonism, HTRF confirmed; AID 492964; OX1R-expressing cells, HTRF antagonist assay; 1,800 compounds, 49% hits; inhibition, % at 6.6 µM; shares compounds with OX1R antag-1; in the data active = inhibition above about 55%;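 also: CHO cells expressing OX1R stimulated with orexin A at about EC80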
CHO-K1 HTRF cnt: counter-screen: parental CHO-K1 HTRF response. shares compounds with OX1R antag-1. parental CHO-K1 cells, HTRF counterscreen. inhibition, % at 6.6 µM. 1,800 compounds, 48% hits; in the data active = inhibition above about 17%
TAAR1 ag confirm: human TAAR1 agonism, confirmed; shares compounds with TAAR1 agonist; CHO RD-HGA16 TAAR1, Fluo-8 calcium fluorescence; scaled: DMSO 0%, maximal phenethylamine 100%; activation, % at 3 µM; 2,400 compounds, 82% hits; AID 651783;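 active = activation above a cutoff set at the run's mean compound activation plus 3 SD, cut at about 39% in these data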
Ga16 ag counter: nonselective agonism, TAAR1 counter-screen; shares compounds with TAAR1 agonist; CHO-Ga16 parental, Fluo-8 calcium fluorescence; normalized to maximal ATP response, DMSO zero; activation, % at 3 µM; 2,400 compounds, 50% hits; AID 651787;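 active = activation above the run cutoff, the mean activation over all tested wells plus 3 SD, cut at about 12% in these data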
TAAR1 desens: TAAR1 response desensitization, agonist counter-screen. 2,400 compounds, 46% hits. shares compounds with TAAR1 agonist. inhibition, % at 3 µM. CHO RD-HGA16 hTAAR1, Fluo-8 calcium, beta-PEA response inhibition;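 active = inhibition above the run cutoff, the mean inhibition of all test compounds plus 3 SD, cut at about 49% in these data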;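 also: beta-PEA stimulus applied at its EC80; loss of beta-PEA calcium signal after compound pretreatment read as receptor desensitization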
Ga16 antag count: nonselective Ga16 antagonism, counter-screen; inhibition, % at 3 µM; CHO-Ga16 ATP-induced calcium, Fluo-8 fluorescence; 2,400 compounds, 39% hits; shares compounds with TAAR1 agonist; AID 651952;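 active = inhibition above the plate's mean compound inhibition plus 3 SD, computed per plate, cut at about 22% in these data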
Hits are given with their value. Most compounds without a hit are left out; they make up all but 4.6% or so of the library.

Cc1c(C#N)c(O)n(C)c(=O)c1N=Nc1ccc(S(N)(=O)=O)cc1 was read as GPR7 antagonist inactive, TAAR1 antagonist inactive and TAAR1 agonist inactive.
`C[C@H](CO)N1C[C@H](C)[C@H](CN(C)C(=O)Nc2ccnc(N3CCOCC3)c2)OCc2cnnn2CCCC1=O` gave TAAR1 antagonist inactive and TAAR1 agonist inactive.
O=C(Nc1nnc(-c2ccc(Cl)cc2)o1)c1nc2ccccc2s1 was read as OX1R antag-1 inactive, GPR7 antagonist inactive, TAAR1 antagonist inactive, TAAR1 agonist 92, CHO parental Ca inactive, OX1R antag-2 inactive, OX1R Ca confirm inactive, CHO Ca triplic inactive, TAAR1 ag confirm 85, Ga16 ag counter 71, TAAR1 desens 50 and Ga16 antag count 54.
For CN(Cc1c(C(=O)N/N=C/c2cccc(F)c2)nnn1-c1nonc1N)c1ccccc1 the results were OX1R antag-1 57, GPR7 antagonist inactive, TAAR1 antagonist inactive, TAAR1 agonist inactive, CHO parental Ca inactive, OX1R antag-2 inactive, OX1R Ca confirm 33, CHO Ca triplic inactive, OX1R HTRF confirm 77 and CHO-K1 HTRF cnt inactive.
`Cc1nnc(Cc2ccco2)c2n[nH]c(C)c12` gave TAAR1 antagonist inactive and TAAR1 agonist inactive.
`CSc1sccc1/C=N/O` gave OX1R antag-1 inactive, GPR7 antagonist inactive, TAAR1 antagonist inactive, TAAR1 agonist inactive, CHO parental Ca inactive and OX1R antag-2 inactive.
Screening CC(=O)NC(Cc1c[nH]c2ccccc12)C(=O)N/N=C/c1ccccc1 (configuration not stated) returned OX1R antag-1 72.9, GPR7 antagonist inactive, TAAR1 antagonist inactive, TAAR1 agonist inactive, CHO parental Ca inactive, OX1R antag-2 64.3, OX1R Ca confirm 35.5, CHO Ca triplic inactive, OX1R HTRF confirm 72.2 and CHO-K1 HTRF cnt inactive.
For CCCc1nnc(NC(=O)Cn2c(=O)oc3cc(Br)ccc32)s1 the results were OX1R antag-1 inactive, GPR7 antagonist inactive, TAAR1 antagonist 63, TAAR1 agonist 121, CHO parental Ca inactive, OX1R antag-2 inactive, OX1R Ca confirm inactive, CHO Ca triplic inactive, TAAR1 ag confirm 106, Ga16 ag counter 73, TAAR1 desens 75 and Ga16 antag count 45.
CN1CCC/C1=C/C=C1\SC(=S)NC1=O was read as OX1R antag-1 80, GPR7 antagonist inactive, TAAR1 antagonist inactive, TAAR1 agonist inactive, CHO parental Ca inactive, OX1R antag-2 inactive, OX1R Ca confirm 33, CHO Ca triplic 32, OX1R HTRF confirm inactive and CHO-K1 HTRF cnt 98.
Screening CN1C(=O)C2CN(CCc3ccccc3)CNC2N(C)C1=O (configuration not stated) returned OX1R antag-1 inactive, GPR7 antagonist inactive, CHO parental Ca inactive, OX1R antag-2 inactive, Ga16 ag counter inactive and Ga16 antag count inactive.
COc1ccc(-c2noc(CCC(=O)N3CCN(c4ccccc4OC)CC3)n2)cc1 was read as OX1R antag-1 inactive, TAAR1 antagonist inactive, TAAR1 agonist inactive, CHO parental Ca inactive and OX1R antag-2 inactive.
COc1ccccc1NC(=O)CCCCCN1C(=O)c2cccc([N+](=O)[O-])c2C1=O was read as OX1R antag-1 inactive, GPR7 antagonist inactive, TAAR1 antagonist inactive, TAAR1 agonist inactive, CHO parental Ca inactive and OX1R antag-2 inactive.
For CC(C)(C)OC(=O)N1CCC[C@@H]1C(=O)NCc1ccccc1 the results were TAAR1 antagonist inactive and TAAR1 agonist inactive.
`CCN(Cc1ccccc1)S(=O)(=O)c1cc(C(=O)OC)n(C)c1` gave OX1R antag-1 inactive, GPR7 antagonist inactive, TAAR1 antagonist inactive, TAAR1 agonist inactive, CHO parental Ca inactive and OX1R antag-2 inactive.
`COc1cc(NC(=O)CSCc2cnn(-c3ccccc3)c2-n2cccc2)cc(OC)c1` gave OX1R antag-1 78.0, GPR7 antagonist inactive, TAAR1 antagonist inactive, TAAR1 agonist inactive, CHO parental Ca inactive, OX1R antag-2 49.7, OX1R Ca confirm inactive, CHO Ca triplic inactive, OX1R HTRF confirm 89.1 and CHO-K1 HTRF cnt inactive.
`O=C(Nc1ccccc1)[C@@H]1CC=C[C@@H]2CCN(Cc3ccc(Cl)c(Cl)c3)C(=O)[C@@H]21` gave OX1R antag-1 85, TAAR1 antagonist inactive, TAAR1 agonist 57, CHO parental Ca inactive, OX1R antag-2 66, OX1R Ca confirm 56, CHO Ca triplic inactive, OX1R HTRF confirm 92, CHO-K1 HTRF cnt inactive, TAAR1 ag confirm 51, Ga16 ag counter 12, TAAR1 desens inactive and Ga16 antag count inactive.
For COc1cc(-c2c(C(=O)c3ccccc3)[nH]c(N)c2C(=O)NCCc2c[nH]c3ccccc23)ccc1F the results were TAAR1 antagonist inactive and TAAR1 agonist inactive.
COc1ccccc1C(=O)Nc1ccc2nc3n(c(=O)c2c1)CCCC3 was read as OX1R antag-1 95, GPR7 antagonist inactive, TAAR1 antagonist inactive, TAAR1 agonist inactive, CHO parental Ca inactive, OX1R antag-2 inactive, OX1R Ca confirm 31, CHO Ca triplic inactive, OX1R HTRF confirm 97 and CHO-K1 HTRF cnt inactive.
CCOc1ccc(NS(=O)(=O)c2ccc(NC(=S)NC(=O)CC(C)C)cc2)cc1 was read as OX1R antag-1 inactive, GPR7 antagonist inactive, TAAR1 antagonist 61, TAAR1 agonist 72, CHO parental Ca inactive, OX1R antag-2 inactive, OX1R Ca confirm inactive, CHO Ca triplic inactive, TAAR1 ag confirm 70, Ga16 ag counter 31, TAAR1 desens 68 and Ga16 antag count 39.
